{
  "source": "ChEMBL document CHEMBL4184236",
  "about": "“Design, synthesis and biological evaluation of matrine derivatives as potential anticancer agents” (Bioorg Med Chem Lett, 2018)",
  "key": {"SMMC-7721 [1]": {"tested_on": "SMMC-7721", "test": "Induction of apoptosis in human SMMC7721 cells assessed as viable cells level at 50 uM incubated for 24 hrs by Annexin V-FITC/PI dual staining based flow cytometry (reference value: 96.2%)", "format": "functional", "procedure,_shortened": "(§1)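 CNE2 and SMMC-7721 cells were treated for 24 h at 0, 5, 10 or 30 µM, or at 0, 10, 20 or 50 µM depending on compound. Cells were stained with Annexin V-FITC/propidium iodide and quantified by flow cytometry. Apoptotic cells were counted as AV+/PI− (lower right) plus AV+/PI+ (upper right) quadrants.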"}, "SMMC-7721 [2]": {"tested_on": "SMMC-7721", "test": "Induction of apoptosis in human SMMC7721 cells incubated for 24 hrs by Annexin V-FITC/PI dual staining based flow cytometry", "format": "functional, cell-based", "procedure,_shortened": "as §1"}, "CNE-2 [3]": {"tested_on": "CNE-2", "test": "Induction of apoptosis in human CNE2 cells assessed as late apoptotic cells level at 50 uM incubated for 24 hrs by Annexin V-FITC/PI dual staining based flow cytometry (reference value: 1.37%)", "format": "functional", "procedure,_shortened": "as §1"}, "CNE-2 [4]": {"tested_on": "CNE-2", "test": "Induction of apoptosis in human CNE2 cells assessed as viable cells level at 20 uM incubated for 24 hrs by Annexin V-FITC/PI dual staining based flow cytometry (reference value: 91.6%)", "format": "functional", "procedure,_shortened": "as §1"}, "CNE-2 [5]": {"tested_on": "CNE-2", "test": "Induction of apoptosis in human CNE2 cells assessed as late apoptotic cells level at 20 uM incubated for 24 hrs by Annexin V-FITC/PI dual staining based flow cytometry (reference value: 1.37%)", "format": "functional", "procedure,_shortened": "as §1"}, "CNE-2 [6]": {"tested_on": "CNE-2", "test": "Induction of apoptosis in human CNE2 cells assessed as early apoptotic cells level at 50 uM incubated for 24 hrs by Annexin V-FITC/PI dual staining based flow cytometry (reference value: 3.56%)", "format": "functional", "procedure,_shortened": "as §1"}, "CNE-2 [7]": {"tested_on": "CNE-2", "test": "Induction of apoptosis in human CNE2 cells assessed as necrotic cells level at 20 uM incubated for 24 hrs by Annexin V-FITC/PI dual staining based flow cytometry (reference value: 3.43%)", "format": "functional", "procedure,_shortened": "as §1"}, "SMMC-7721 [8]": {"tested_on": "SMMC-7721", "test": "Induction of apoptosis in human SMMC7721 cells assessed as late apoptotic cells level at 50 uM incubated for 24 hrs by Annexin V-FITC/PI dual staining based flow cytometry (reference value: 1.6%)", "format": "functional", "procedure,_shortened": "as §1"}, "SMMC-7721 [9]": {"tested_on": "SMMC-7721", "test": "Anticancer activity against human SMMC7721 cells assessed as reduction in cell viability incubated for 48 hrs MTT assay", "format": "functional, cell-based", "settings": "SMMC-7721, 48 h", "procedure,_shortened": "(§2)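 MTT assay on human hepatocarcinoma SMMC-7721, lung carcinoma A549 and nasopharyngeal carcinoma CNE2 cells, with matrine as comparator and cisplatin as positive control. IC50 is the concentration that lowers optical density of treated cells by 50% versus untreated cells, given as the mean ± SD of three experiments.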"}, "CNE-2 [10]": {"tested_on": "CNE-2", "test": "Induction of apoptosis in human CNE2 cells incubated for 24 hrs by Annexin V-FITC/PI dual staining based flow cytometry", "format": "functional, cell-based", "procedure,_shortened": "as §1"}, "SMMC-7721 [11]": {"tested_on": "SMMC-7721", "test": "Induction of apoptosis in human SMMC7721 cells assessed as early apoptotic cells level at 20 uM incubated for 24 hrs by Annexin V-FITC/PI dual staining based flow cytometry (reference value: 1%)", "format": "functional", "procedure,_shortened": "as §1"}, "SMMC-7721 [12]": {"tested_on": "SMMC-7721", "test": "Induction of apoptosis in human SMMC7721 cells assessed as early apoptotic cells level at 50 uM incubated for 24 hrs by Annexin V-FITC/PI dual staining based flow cytometry (reference value: 1%)", "format": "functional", "procedure,_shortened": "as §1"}, "SMMC-7721 [13]": {"tested_on": "SMMC-7721", "test": "Induction of apoptosis in human SMMC7721 cells assessed as early apoptotic cells level at 10 uM incubated for 24 hrs by Annexin V-FITC/PI dual staining based flow cytometry (reference value: 1%)", "format": "functional", "procedure,_shortened": "as §1"}, "SMMC-7721 [14]": {"tested_on": "SMMC-7721", "test": "Induction of apoptosis in human SMMC7721 cells assessed as viable cells level at 10 uM incubated for 24 hrs by Annexin V-FITC/PI dual staining based flow cytometry (reference value: 96.2%)", "format": "functional", "procedure,_shortened": "as §1"}, "SMMC-7721 [15]": {"tested_on": "SMMC-7721", "test": "Induction of apoptosis in human SMMC7721 cells assessed as necrotic cells level at 20 uM incubated for 24 hrs by Annexin V-FITC/PI dual staining based flow cytometry (reference value: 1.18%)", "format": "functional", "procedure,_shortened": "as §1"}, "A549": {"tested_on": "A549", "test": "Anticancer activity against human A549 cells assessed as reduction in cell viability incubated for 48 hrs MTT assay", "format": "functional, cell-based", "settings": "A549, 48 h", "procedure,_shortened": "as §2"}, "SMMC-7721 [16]": {"tested_on": "SMMC-7721", "test": "Induction of apoptosis in human SMMC7721 cells assessed as late apoptotic cells level at 10 uM incubated for 24 hrs by Annexin V-FITC/PI dual staining based flow cytometry (reference value: 1.6%)", "format": "functional", "procedure,_shortened": "as §1"}, "CNE-2 [17]": {"tested_on": "CNE-2", "test": "Anticancer activity against human CNE2 cells assessed as reduction in cell viability incubated for 48 hrs MTT assay", "format": "functional, cell-based", "settings": "CNE-2, 48 h", "procedure,_shortened": "as §2"}, "CNE-2 [18]": {"tested_on": "CNE-2", "test": "Induction of apoptosis in human CNE2 cells assessed as early apoptotic cells level at 20 uM incubated for 24 hrs by Annexin V-FITC/PI dual staining based flow cytometry (reference value: 3.56%)", "format": "functional", "procedure,_shortened": "as §1"}, "SMMC-7721 [19]": {"tested_on": "SMMC-7721", "test": "Induction of apoptosis in human SMMC7721 cells assessed as late apoptotic cells level at 20 uM incubated for 24 hrs by Annexin V-FITC/PI dual staining based flow cytometry (reference value: 1.6%)", "format": "functional", "procedure,_shortened": "as §1"}, "CNE-2 [20]": {"tested_on": "CNE-2", "test": "Induction of apoptosis in human CNE2 cells assessed as necrotic cells level at 50 uM incubated for 24 hrs by Annexin V-FITC/PI dual staining based flow cytometry (reference value: 3.43%)", "format": "functional", "procedure,_shortened": "as §1"}, "CNE-2 [21]": {"tested_on": "CNE-2", "test": "Induction of apoptosis in human CNE2 cells assessed as viable cells level at 50 uM incubated for 24 hrs by Annexin V-FITC/PI dual staining based flow cytometry (reference value: 91.6%)", "format": "functional", "procedure,_shortened": "as §1"}, "SMMC-7721 [22]": {"tested_on": "SMMC-7721", "test": "Induction of apoptosis in human SMMC7721 cells assessed as necrotic cells level at 50 uM incubated for 24 hrs by Annexin V-FITC/PI dual staining based flow cytometry (reference value: 1.18%)", "format": "functional", "procedure,_shortened": "as §1"}, "SMMC-7721 [23]": {"tested_on": "SMMC-7721", "test": "Induction of apoptosis in human SMMC7721 cells assessed as necrotic cells level at 10 uM incubated for 24 hrs by Annexin V-FITC/PI dual staining based flow cytometry (reference value: 1.18%)", "format": "functional", "procedure,_shortened": "as §1"}, "SMMC-7721 [24]": {"tested_on": "SMMC-7721", "test": "Induction of apoptosis in human SMMC7721 cells assessed as viable cells level at 20 uM incubated for 24 hrs by Annexin V-FITC/PI dual staining based flow cytometry (reference value: 96.2%)", "format": "functional", "procedure,_shortened": "as §1"}},
  "data": [
    {"molecule": "COc1ccc2c(c1)c(/C=C1\\CC[C@@H]3[C@H]4CCCN5CCC[C@@H](CN3C1=O)[C@@H]45)cn2Cc1cccc(Cl)c1", "values": [
      {"measurement": "Activity", "setting": "SMMC-7721 [1]", "result": 2.15, "unit": "%"},
      {"measurement": "Activity", "setting": "SMMC-7721 [2]", "result": "Dose-dependent effect"},
      {"measurement": "Activity", "setting": "CNE-2 [3]", "result": 28.3, "unit": "%"},
      {"measurement": "Activity", "setting": "CNE-2 [4]", "result": 58.7, "unit": "%"},
      {"measurement": "Activity", "setting": "CNE-2 [5]", "result": 8.7, "unit": "%"},
      {"measurement": "Activity", "setting": "CNE-2 [6]", "result": 45.9, "unit": "%"},
      {"measurement": "Activity", "setting": "CNE-2 [7]", "result": 2.7, "unit": "%"},
      {"measurement": "Activity", "setting": "SMMC-7721 [8]", "result": 79.5, "unit": "%"},
      {"measurement": "IC50", "setting": "SMMC-7721 [9]", "result": 3.95, "unit": "µM"},
      {"measurement": "Activity", "setting": "CNE-2 [10]", "result": "Dose-dependent effect"},
      {"measurement": "Activity", "setting": "SMMC-7721 [11]", "result": 40.6, "unit": "%"},
      {"measurement": "Activity", "setting": "SMMC-7721 [12]", "result": 15.5, "unit": "%"},
      {"measurement": "Activity", "setting": "SMMC-7721 [13]", "result": 35.6, "unit": "%"},
      {"measurement": "Activity", "setting": "SMMC-7721 [14]", "result": 60.3, "unit": "%"},
      {"measurement": "Activity", "setting": "SMMC-7721 [15]", "result": 2.53, "unit": "%"},
      {"measurement": "IC50", "setting": "A549", "result": 4.96, "unit": "µM"},
      {"measurement": "Activity", "setting": "SMMC-7721 [16]", "result": 3.4, "unit": "%"},
      {"measurement": "IC50", "setting": "CNE-2 [17]", "result": 3.42, "unit": "µM"},
      {"measurement": "Activity", "setting": "CNE-2 [18]", "result": 29.9, "unit": "%"},
      {"measurement": "Activity", "setting": "SMMC-7721 [19]", "result": 18.2, "unit": "%"},
      {"measurement": "Activity", "setting": "CNE-2 [20]", "result": 4.62, "unit": "%"},
      {"measurement": "Activity", "setting": "CNE-2 [21]", "result": 21.2, "unit": "%"},
      {"measurement": "Activity", "setting": "SMMC-7721 [22]", "result": 2.91, "unit": "%"},
      {"measurement": "Activity", "setting": "SMMC-7721 [23]", "result": 0.69, "unit": "%"},
      {"measurement": "Activity", "setting": "SMMC-7721 [24]", "result": 38.6, "unit": "%"}
    ]}
  ]
}
